The results in this text go back to ChEMBL document CHEMBL1123467, “Comparison of the chemical reactivities and antineoplastic activities of alpha,beta-, alpha,beta'-, beta,beta'-, and alpha,alpha'-bis[[[(2-propylamino)carbonyl]oxy]methyl]-substituted pyrroles” (1986).

Each structure is given as a SMILES string. “And” between values parts separate entries of the source, which are not always exact repeats. Equal values may be shown once.

The subject of assay [1] is P388. Briefly: Compound was tested for the antitumor activity against P388 lymphocytic leukemia at dose level of 120 mg/kg. The format is functional, Mus musculus.
In assay [2] the test system is P388. Briefly: Compound was tested in vivo for the antitumor activity against P388 lymphocytic leukemia at dose level of 15 mg/kg. The format is functional, Mus musculus.
The test system of assay [3] is P388. Kind of assay: Compound was tested for the antitumor activity against P388 lymphocytic leukemia at dose level of 240 mg/kg; 0/6. The format is functional, Mus musculus.
Assay [4] relates to P388. Briefly: Compound was tested for the antitumor activity against P388 lymphocytic leukemia at dose level of 60 mg/kg; 6/6. The format is functional, Mus musculus.
Assay [5] relates to P388. Briefly: Compound was tested in vivo for the antitumor activity against P388 lymphocytic leukemia at dose level of 60 mg/kg. The format is functional, Mus musculus.
Assay [6] relates to M5076. Kind of assay: Compound was tested in vivo for the antitumor activity against solid tumor models at dose level of 50 mg/kg (M5076 assay). It is filed as functional.
Assay [7] can be described thus: Compound was tested for the antitumor activity against solid tumor models at dose level of 100 mg/kg (LOX assay). The format is functional, Homo sapiens.
Assay [8] concerns P388. Briefly: Compound was tested in vivo for the antitumor activity against P388 lymphocytic leukemia at dose level of 30 mg/kg. It is filed as functional, Mus musculus.
Assay [9] is described as follows: Compound was tested in vivo for the antitumor activity against solid tumor models at dose level of 100 mg/kg (LOX assay). It is filed as functional, Homo sapiens.
In assay [10] the test system is P388. Briefly: Compound was tested in vivo for its antitumor activity against P388 lymphocytic leukemia at dose level of 60 mg/kg. It is filed as functional, Mus musculus.
Assay [11] deals with P388. Kind of assay: Compound was tested for the antitumor activity against P388 lymphocytic leukemia at dose level of 15 mg/kg; 6/6. The format is functional, Mus musculus.
Assay [12] relates to P388. Briefly: Compound was tested for the antitumor activity against P388 lymphocytic leukemia at dose level of 120 mg/kg; 5/6. It is filed as functional, Mus musculus.
Assay [13] is described as follows: Pseudo-first order rate constant for the reaction with 4-(p-Nitrobenzyl)pyridine. An outline of the steps:
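Alkylating ability was measured against 4-(p-nitrobenzyl)pyridine (NBP), with 0.2 µmol alkylating agent and 240 µmol NBP as starting amounts. At timed points the mixture was diluted with acetone, mixed 3 s, and read at once at 570 nm. The blank was NBP, water, absolute ethanol, base solution and acetone. k' = slope of E570 vs time. Competing hydrolysis was assumed minor and neglected in the initial phase.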

The subject of assay [14] is P388. Kind of assay: Compound was tested for the antitumor activity against P388 lymphocytic leukemia at dose level of 30 mg/kg; 6/6. The format is functional, Mus musculus.
Assay [15] relates to M5076. Briefly: Compound was tested for the antitumor activity against solid tumor models at dose level of 50 mg/kg (M5076 assay). The format is functional.
The subject of assay [16] is P388. Briefly: Compound was tested in vivo for its antitumor activity against P388 lymphocytic leukemia at dose level of 240 mg/kg; Toxic dose. The format is functional, organism-based. The arrangement: dose 240 mg/kg. The settings on record: Mus musculus.
The subject of assay [17] is P388. Kind of assay: Compound was tested in vivo for its antitumor activity against P388 lymphocytic leukemia at dose level of 30 mg/kg. The format is functional, Mus musculus.
For assay [18], the system named is Homo sapiens. Briefly: Compound was tested for the antitumor activity against solid tumor models at t dose level of 200 mg/kg (MX-1 assay). The format is functional.
In assay [19] the test system is P388. Briefly: Compound was tested for the antitumor activity against P388 lymphocytic leukemia at dose level of 60 mg/kg. The format is functional, Mus musculus.
The subject of assay [20] is Homo sapiens. Briefly: Compound was tested in vivo for the antitumor activity against solid tumor models at dose level of 200 mg/kg (MX-1 assay). It is filed as functional.
Assay [21] deals with P388. Briefly: Compound was tested in vivo for its antitumor activity against P388 lymphocytic leukemia and at dose level of 120 mg/kg; Toxic dose. The format is functional, organism-based. The arrangement: dose 120 mg/kg. The settings on record: Mus musculus.
Assay [22] deals with P388. Briefly: Compound was tested for the antitumor activity against P388 lymphocytic leukemia at dose level of 30 mg/kg. The format is functional, Mus musculus.
Assay [23] deals with P388. Kind of assay: Compound was tested in vivo for its antitumor activity against P388 lymphocytic leukemia at dose level of 15 mg/kg. It is filed as functional, Mus musculus.
For assay [24], the system named is P388. Briefly: Compound was tested for the antitumor activity against P388 lymphocytic leukemia at dose level of 15 mg/kg. It is filed as functional, Mus musculus.
Assay [25] relates to P388. Briefly: Compound was tested in vivo for its antitumor activity against P388 lymphocytic leukemia at dose level of 120 mg/kg; Toxic dose. The format is functional, organism-based. The arrangement: dose 120 mg/kg. The settings on record: Mus musculus.
Assay [26] has as its system P388. Kind of assay: Compound was tested in vivo for the antitumor activity against P388 lymphocytic leukemia at dose level of 40 mg/kg. It is filed as functional, Mus musculus.
Assay [27] deals with P388. Kind of assay: Compound was tested in vivo for the antitumor activity against P388 lymphocytic leukemia at dose level of 120 mg/kg. The format is functional, Mus musculus.
The subject of assay [28] is P388. Kind of assay: Compound was tested for the antitumor activity against P388 lymphocytic leukemia at dose level of 240 mg/kg. It is filed as functional, Mus musculus.
The subject of assay [29] is P388. Briefly: Compound was tested in vivo for the antitumor activity against P388 lymphocytic leukemia at dose level of 20 mg/kg. It is filed as functional, Mus musculus.
The test system of assay [30] is P388. Briefly: Compound was tested for the antitumor activity against P388 lymphocytic leukemia at dose level of 240 mg/kg; 6/6. The format is functional, Mus musculus.
Assay [31] concerns P388. Kind of assay: Compound was tested in vivo for its antitumor activity against P388 lymphocytic leukemia at dose level of 20 mg/kg. It is filed as functional, Mus musculus.
The test system of assay [32] is P388. Kind of assay: Compound was tested in vivo for its antitumor activity against P388 lymphocytic leukemia at dose level of 40 mg/kg. The format is functional, Mus musculus.
Assay [33] relates to P388. Briefly: Compound was tested for the antitumor activity against P388 lymphocytic leukemia at dose level of 40 mg/kg; 6/6. It is filed as functional, Mus musculus.
Assay [34] relates to P388. Kind of assay: Compound was tested for the antitumor activity against P388 lymphocytic leukemia at dose level of 120 mg/kg; 6/6. The format is functional, Mus musculus.
Assay [35] relates to P388. Kind of assay: Compound was tested for the antitumor activity against P388 lymphocytic leukemia at dose level of 20 mg/kg; 6/6. It is filed as functional, Mus musculus.
Assay [36] relates to P388. Kind of assay: Compound was tested for the antitumor activity against P388 lymphocytic leukemia at dose level of 20 mg/kg. The format is functional, Mus musculus.
Assay [37] deals with P388. Kind of assay: Compound was tested for the antitumor activity against P388 lymphocytic leukemia at dose level of 40 mg/kg. The format is functional, Mus musculus.
Assay [38] concerns P388. Kind of assay: Compound was tested in vivo for the antitumor activity against P388 lymphocytic leukemia at dose level of 240 mg/kg. It is filed as functional, Mus musculus.
In assay [39] the test system is M5076. Briefly: Compound was tested for the antitumor activity against solid tumor models at dose level of 800 mg/kg (M5076 assay). The format is functional.
The subject of assay [40] is M5076. Briefly: Compound was tested in vivo for the antitumor activity against solid tumor models at dose level of 800 mg/kg (M5076 assay). The format is functional, Homo sapiens.
The test system of assay [41] is P388. Kind of assay: Compound was tested in vivo for its antitumor activity against P388 lymphocytic leukemia at dose level of 240 mg/kg. It is filed as functional, Mus musculus.
In assay [42] the test system is P388. Briefly: Compound was tested in vivo for its antitumor activity against P388 lymphocytic leukemia at dose level of 120 mg/kg. It is filed as functional, Mus musculus.
The test system of assay [43] is Homo sapiens. Kind of assay: Compound was tested for the antitumor activity against solid tumor models at t dose level of 800 mg/kg (MX-1 assay). The format is functional.
Assay [44] concerns Homo sapiens. Kind of assay: Compound was tested in vivo for the antitumor activity against solid tumor models at dose level of 800 mg/kg (MX-1 assay). The format is functional.
Assay [45] can be described thus: Compound was tested for the antitumor activity against solid tumor models at dose level of 400 mg/kg (LOX assay). The format is functional, Homo sapiens.
A short description of assay [46]: Compound was tested in vivo for the antitumor activity against solid tumor models at dose level of 400 mg/kg (LOX assay). The format is functional, Homo sapiens.

Consider `CC(C)NC(=O)OCc1c(-c2ccccc2)c(COC(=O)NC(C)C)n(C)c1-c1ccccc1`, for which the Weight difference in the assay with P388 [1] was -4.5 g; in [7], -3.5 g; in the assay with M5076 [15] it was -2.5 g; in the assay with Homo sapiens [18], -7.2 g; with P388 [19], -3.8 g; with P388 [22], -5.3 g. Also, in the assay on P388 [24], the Weight difference was -3.7 g. Also, the T/C is reported as 134% in the assay on P388 [2]; 180% in the assay on P388 [5]; 139% in the assay with M5076 [6]; 150% in the assay on P388 [8]; 180% in assay [9]; -3% with Homo sapiens [20]. The TDS is listed as 0 in the assay on P388 [3]; 6 with P388 [4]; 6 in the assay with P388 [11]; 5 in the assay on P388 [12]; 6 with P388 [14]. The KE was 3.89 in the assay on P388 [10]; “Toxic” in the assay with P388 [16]; 0.88 in the assay with P388 [17]; “Toxic” with P388 [21]; -0.19 in the assay with P388 [23]. Besides, in [13], the K' is 0.00112 abs/time.
As to `CC(C)NC(=O)OCc1c(COC(=O)NC(C)C)c(-c2ccccc2)n(C)c1-c1ccccc1`, the Weight difference in the assay on P388 [1] is on record as -4.4 g; in the assay with P388 [28], -5.5 g; in the assay on P388 [36], -0.1 g; with P388 [37], -1.6 g; in the assay with P388 [19], -2.2 g. Further, the KE result in the assay on P388 [25] was “Toxic”; in the assay with P388 [31], 0.08; with P388 [32], 2.85; with P388 [10], 6.43; in the assay with P388 [16] it was “Toxic”. Besides, the T/C in the assay with P388 [26] is 168%; in the assay on P388 [27], 94%; with P388 [29], 137% and 205%; with P388 [5], 209%. In addition, the TDS with P388 [30], in the assay with P388 [4], in the assay on P388 [33], with P388 [34] and with P388 [35] was 6 throughout. This compound had a K' in assay [13] of 0.00498 abs/time.
With `CC(C)NC(=O)OCc1c(-c2ccccc2)c(-c2ccccc2)n(C)c1COC(=O)NC(C)C`, the T/C was determined as 181% in the assay on P388 [38]; 160% in the assay with P388 [27]; 142% in the assay on P388 [5]; 178% in the assay with M5076 [40]; 0% in the assay on Homo sapiens [44]; 301% in [46]. The Weight difference with P388 [1] was 1.5 g; in the assay with P388 [28], -2.4 g; in the assay on M5076 [39], -2.8 g; with Homo sapiens [43] it was -5.3 g; in [45], -3.3 g; in the assay with P388 [19] it was -1.1 g. The TDS with P388 [30], in the assay with P388 [4] and in the assay with P388 [34] was 6 each time. The KE worked out at 3.74 with P388 [41], 2.06 with P388 [42] and 0.59 in the assay with P388 [10]. In assay [13], this compound registered a K' of 0.00321 abs/time.
As for `CC(C)NC(=O)OCc1c(-c2ccccc2)c(-c2ccccc2)c(COC(=O)NC(C)C)n1C`, the values for the T/C with P388 [38], with P388 [27] and with P388 [5] were 101%, 98% and 107%, respectively. The TDS ratio in the assay on P388 [1], in the assay on P388 [28] and in the assay with P388 [19] was 6 each time. Besides, the Weight difference with P388 [1] is on record as -0.2 g; with P388 [28] it was -1.7 g; in the assay on P388 [19] it was 0 g. The values for the KE with P388 [41], in the assay with P388 [42] and with P388 [10] were -1.51, -1.56 and -1.44, respectively. Besides, the K' in [13] was found to be 0.00669 abs/time.
